Measurements reported in ChEMBL document CHEMBL1128695, “Synthesis and antiviral activity of 8-aza analogs of chiral [2-(phosphonomethoxy) propyl]guanines” (J Med Chem, 1995).

Experiments:
[1] = Selectivity Index measured as the ratio of CC50 to that of EC50(HIV-1) values.; assay type: functional
Method in brief: (§1)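 HIV-1 IIIB (100 CCID50, MOI 0.01) was added to 1×10^4 MT-4 cells per well in RPMI/10% FCS with serial compound dilutions, made from a 100 mg/mL DMSO stock. After 4 days at 37 °C, viable cells were counted by MTT. […] SI = CC50/EC50.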

[2] = Selectivity Index measured as the ratio of CC50 to that of EC50(HIV-2) values.; assay type: functional
Method in brief: (§2)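 HIV-2 ROD (100 CCID50, MOI 0.01) infected 1×10^4 MT-4 cells per well in RPMI/10% FCS containing compound dilutions, made from a 100 mg/mL DMSO stock. After 8 days at 37 °C, MTT read viability. […] The CC50 comes from parallel mock-infected MT-4 cultures by MTT over 4 days. The index is the CC50/EC50 ratio.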

MT4 [3] = experiment: Protection of MT-4 cells against the cytopathic effect of HIV-2 (8 days); assay type: functional, cell-based; details: Homo sapiens, MT4, 192 h
Method in brief: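 MT-4 cells (1×10^4/well, RPMI/10% FCS) with compound dilutions, infected with HIV-2 ROD at 100 CCID50 (MOI 0.01). Stock from persistently infected CEM supernatant.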

MT4 [4] = experiment: Protection of MT-4 cells against the cytopathic effect of HIV-1 (4 days); assay type: functional, cell-based; details: Homo sapiens, MT4, 96 h
Method in brief: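 MT-4 cells (1×10^4/well, RPMI/10% FCS) with compound dilutions, infected with HIV-1 IIIB at 100 CCID50 (MOI 0.01). Stock from persistently infected H9/IIIB supernatant, titrated in C8166 by syncytia scoring.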

MT4 [5] = experiment: Cytotoxic concentration required to reduce viability of mock-infected MT-4 cells (4 days); assay type: functional; details: Homo sapiens, MT4, 96 h
Method in brief: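 Mock-infected MT-4 cells, 1×10^4/well, incubated with serial compound dilutions (DMSO stock 100 mg/mL diluted in RPMI/10% FCS) for 4 days at 37 °C, run alongside the antiviral test.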

[6] = Selectivity Index measured as the ratio of CC50 to that of EC50 (HIV-2) values.; assay type: functional; method in brief: as §2
[7] = Selectivity Index measured as the ratio of CC50 to that of EC50 (HIV-1) values.; assay type: functional; method in brief: as §1

Question: What does the source list for `C[C@@H](Cn1nc2nc(N)nc(O)c2n1)OCP(=O)(O)O`?
Answer: Selectivity index [1]: > 7.5; Selectivity index [2]: > 5.5; EC50 (MT4 [3]): 73 µM; EC50 (MT4 [4]): 53 µM; CC50 (MT4 [5]): > 400 µM

Question: Which Selectivity index [6] does the source give for `C[C@H](Cn1nnc2c(O)nc(N)nc21)OCP(=O)(O)O` here?
Answer: The Selectivity index was 2.

Question: What about the Selectivity index [7] of the same compound?
Answer: The Selectivity index was > 4.3.

Question: What about the EC50 (MT4 [3]) of the same compound?
Answer: The EC50 was 200 µM.

Question: What about the EC50 (MT4 [4]) of the same compound?
Answer: The EC50 was 93 µM.

Question: And the CC50 (MT4 [5])?
Answer: Its CC50 is > 400 µM.

Question: Which CC50 (MT4 [5]) does the source give for `Cc1cn([C@H]2C[C@H](N=[N+]=[N-])[C@@H](CO)O2)c(=O)[nH]c1=O` [ZIDOVUDINE] here?
Answer: Its CC50 is > 20 µM.

Question: With `Nc1nc2c(ncn2CCOCP(=O)(O)O)c(=O)[nH]1` [GS-438] as the compound, how does the Selectivity index [6] read?
Answer: The Selectivity index was 12.

Question: And the Selectivity index [7]?
Answer: The Selectivity index was 12.6.

Question: What about the EC50 (MT4 [3]) of the same compound?
Answer: Its EC50 is 0.2 µM.

Question: And the EC50 (MT4 [4])?
Answer: The EC50 was 0.19 µM.

Question: And the CC50 (MT4 [5])?
Answer: Its CC50 is 2.4 µM.

Question: For `C[C@H](Cn1nc2nc(N)nc(O)c2n1)OCP(=O)(O)O`, which EC50 (MT4 [3]) is on record?
Answer: The EC50 was > 400 µM.

Question: What about the EC50 (MT4 [4]) of the same compound?
Answer: Its EC50 is > 400 µM.

Question: What about the CC50 (MT4 [5]) of the same compound?
Answer: The CC50 was > 400 µM.

Question: With `C[C@H](Cn1cnc2c(O)nc(N)nc21)OCP(=O)(O)O` as the compound, how does the Selectivity index [6] read?
Answer: The Selectivity index was 1.6.

Question: And the Selectivity index [7]?
Answer: The Selectivity index was 2.5.

Question: What about the EC50 (MT4 [3]) of the same compound?
Answer: Its EC50 is 30 µM.

Question: What about the EC50 (MT4 [4]) of the same compound?
Answer: The EC50 was 19 µM.

Question: And the CC50 (MT4 [5])?
Answer: The CC50 was > 48 µM.

Question: For `C[C@@H](Cn1cnc2c(O)nc(N)nc21)OCP(=O)(O)O`, which Selectivity index [6] is on record?
Answer: The Selectivity index was > 89.

Question: And the Selectivity index [7]?
Answer: The Selectivity index was > 89.

Question: What about the EC50 (MT4 [3]) of the same compound?
Answer: Its EC50 is 4.5 µM.

Question: And the EC50 (MT4 [4])?
Answer: The EC50 was 4.5 µM.

Question: What about the CC50 (MT4 [5]) of the same compound?
Answer: The CC50 was > 400 µM.

Question: For `C[C@@H](Cn1nnc2c(O)nc(N)nc21)OCP(=O)(O)O`, which Selectivity index [6] is on record?
Answer: Its Selectivity index is > 32.

Question: What about the Selectivity index [7] of the same compound?
Answer: The Selectivity index was > 33.

Question: And the EC50 (MT4 [3])?
Answer: Its EC50 is 12.5 µM.

Question: And the EC50 (MT4 [4])?
Answer: Its EC50 is 12 µM.

Question: And the CC50 (MT4 [5])?
Answer: The CC50 was > 400 µM.
